Results: publication PMC9534497 (Science Advances, 2022)

How the values were obtained:
[1] = Stability of ATP binding of DnaA at 4°, 30° or 42°C, filter retention assay; design: species or system E. coli
Method in brief: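 Purified DnaA (1.9 μM) was loaded with 1 μM [α-32P]ATP in PP-60 buffer for 15 min at 4°C, then held at 4°, 30° or 42°C. Aliquots were withdrawn at timed intervals. Bound nucleotide was measured by retention on nitrocellulose filters and scintillation counting.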

E. coli CM742 (dnaA46ts) = assay: Flow cytometry, total DNA content per cell; format: cell-based; settings: 30°C, 0.2% arabinose, rifampicin and cephalexin 2.5 hours
Method in brief: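 Host is dnaA46ts E. coli transformed with pBAD-derived plasmids carrying wild-type or mutant dnaA under an arabinose promoter. Overnight LB cultures with antibiotics were diluted to OD600 ~0.005 and grown 45 min. Each culture was split: one half got 0.2% arabinose, the other 0.2% glucose. At 30°C to OD600 0.15, then rifampicin (150 μg/ml) plus cephalexin (10 μg/ml) for 2.5 h; DNA content measured by flow cytometry.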

[2] = system: E. coli CM742 (dnaA46ts) carrying pRD (seqA); assay: Growth of dnaA46ts cells with SeqA-expressing plasmid pRD; format: cell-based; settings: 30°C, IPTG 50 μM (SeqA expressed), no arabinose, 0.2% arabinose or 0.2% glucose
Method in brief: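 Cells carrying the IPTG-inducible seqA plasmid were made competent on LB-agar with tetracycline and 50 μM IPTG. They were transformed with pBAD-based dnaA plasmids and selected at 30°C on tetracycline (12.5 μg/ml) plus ampicillin (100 μg/ml). Single colonies were grown in LB to OD600 ~0.1. Equal OD units were replica-plated with no sugar, 0.2% arabinose or 0.2% glucose.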

[3] = system: E. coli EH3287 (∆dnaA/pgsA^+); assay: Subcellular fractionation and immunoblotting of DnaA; format: cell-based; settings: 0.2% arabinose for 90 min
Method in brief: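 ΔdnaA/pgsA+ cells carrying arabinose-inducible dnaA alleles were grown to OD600 ~0.1, then induced with 0.2% arabinose for 90 min. Lysis used lysozyme (300 μg/ml) plus three freeze-thaw cycles. Cytosol and membranes were separated at 44,000 rpm for 30 min. Membranes were solubilized in octyl-thio-glucoside or CHAPS, recentrifuged and dialysed overnight. Protein levels are relative to wild type, averaged over three biological replicates.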

[4] = ThermoFluor assay, melting point of DnaA proteins; format: physicochemical, E. coli
[5] = DTSSP cross-linking for higher-oligomer forms of DnaA; format: biochemical, E. coli; settings: ATP form treated with DTSSP
E. coli MG1655 = assay: Growth of wild-type host on overexpression of DnaA; format: cell-based; settings: 30°C, WT host
E. coli EH3827 = assay: In vivo replication assay, poriC transformation of ∆dnaA cells; format: cell-based; settings: 0.1 or 0.2% arabinose, versus DnaA WT
[6] = ThermoFluor assay with SUVs composed of DOPG; format: physicochemical, E. coli; settings: ATP-bound form
Method in brief: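 DnaA (10 μM) was pre-incubated with 5 mM ATP on ice for 15 min, then mixed with DOPG small unilamellar vesicles at the stated concentrations. SYPRO Orange (50× dilution) was added to 50 μl final volume. Fluorescence was recorded from 25° to 95°C at 1 min/°. Tm and −dF/dT came from a variable-slope sigmoidal fit.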

[7] = 37°C, at least 60 min, not challenged with acidic phospholipids; cited from earlier work
[8] = 4° and 30°C, with reduced affinity
[9] = protein 5 μM with ATP 5 mM (Fig. 2)
[10] = ATP-bound form, protein 10 μM, ATP 5 mM, no SUVs (Fig. 7C)

B1: DnaA(D118Q): DnaA mutant, Asp^118 in the linker domain substituted with Gln (protein)
chain: MSLSLWQQCLARLQDELPATEFSMWIRPLQAELSDNTLALYAPNRFVLDWVRDKYLNNINGLLTSFCGADAPQLRFEVGTKPVTQTPQAAVTSNVAAPAQVAQTQPQRAAPSTRSGWQNVPAPAEPTYRSNVNVKHTFDNFVEGKSNQLARAAARQVADNPGGAYNPLFLYGGTGLGKTHLLHAVGNGIMARKPNAKVVYMHSERFVQDMVKALQNNAIEEFKRYYRSVDALLIDDIQFFANKERSQEEFFHTFNALLEGNQQIILTSDRYPKEINGVEDRLKSRFGWGLTVAIEPPELETRVAILMKKADENDIRLPGEVAFFIAKRLRSNVRELEGALNRVIANANFTGRAITIDFVREALRDLLALQEKLVTIDNIQKTVAEYYKIKVADLLSKRRSRSVARPRQMAMALAKELTNHSLPEIGDAFGGRDHTTVLHACRKIEQLREESHDIKEDFSNLIRTLSS
modifications: left off: His10, N-terminal, state not stated
retention of bound ATP [1, 8]: maintained its ATP form
overreplication / DNA content per cell upon induction of DnaA (E. coli CM742 (dnaA46ts)): more extensive
growth on LB-agar plates [2]: showed growth at 30 °C
DnaA in OTG-solubilized membrane fraction (immunoblotting) [3]: abundant accumulation in the membrane
melting point [4, 9]: 49 °C
formation of higher-order oligomer assemblies [5]: higher-order oligomer assemblies were not formed
growth of the host on induced expression (E. coli MG1655): no growth defect
reduction in the number of transformants (E. coli EH3827): at least 50 fold

B2: DnaA(L366K): DnaA with substitution L366K in the AAA+ membrane-binding region (protein, UniProt P03004 1-467, looked up, variant L366K)
Chromosomal replication …: MSLSLWQQCLARLQDELPATEFSMWIRPLQAELSDNTLALYAPNRFVLDWVRDKYLNNINGLLTSFCGADAPQLRFEVGTKPVTQTPQAAVTSNVAAPAQVAQTQPQRAAPSTRSGWDNVPAPAEPTYRSNVNVKHTFDNFVEGKSNQLARAAARQVADNPGGAYNPLFLYGGTGLGKTHLLHAVGNGIMARKPNAKVVYMHSERFVQDMVKALQNNAIEEFKRYYRSVDALLIDDIQFFANKERSQEEFFHTFNALLEGNQQIILTSDRYPKEINGVEDRLKSRFGWGLTVAIEPPELETRVAILMKKADENDIRLPGEVAFFIAKRLRSNVRELEGALNRVIANANFTGRAITIDFVREALRDKLALQEKLVTIDNIQKTVAEYYKIKVADLLSKRRSRSVARPRQMAMALAKELTNHSLPEIGDAFGGRDHTTVLHACRKIEQLREESHDIKEDFSNLIRTLSS
melting point (peak) ([6]; 25 μM DOPG SUVs (Fig. 7D)): 50 °C
melting point (peak) ([6]; 100 μM DOPG SUVs (Fig. 7E)): did not shift further
DnaA in OTG-solubilized membrane fraction (immunoblotting) [3]: retained in the OTG-solubilized membrane fractions
melting point [4, 10]: 54 °C

B3: mutant DnaA protein where Asp^118 is substituted with Gly: DnaA mutant, Asp^118 substituted with Gly (protein, UniProt P03004 1-467, looked up, variant D118G)
Chromosomal replication …: MSLSLWQQCLARLQDELPATEFSMWIRPLQAELSDNTLALYAPNRFVLDWVRDKYLNNINGLLTSFCGADAPQLRFEVGTKPVTQTPQAAVTSNVAAPAQVAQTQPQRAAPSTRSGWGNVPAPAEPTYRSNVNVKHTFDNFVEGKSNQLARAAARQVADNPGGAYNPLFLYGGTGLGKTHLLHAVGNGIMARKPNAKVVYMHSERFVQDMVKALQNNAIEEFKRYYRSVDALLIDDIQFFANKERSQEEFFHTFNALLEGNQQIILTSDRYPKEINGVEDRLKSRFGWGLTVAIEPPELETRVAILMKKADENDIRLPGEVAFFIAKRLRSNVRELEGALNRVIANANFTGRAITIDFVREALRDLLALQEKLVTIDNIQKTVAEYYKIKVADLLSKRRSRSVARPRQMAMALAKELTNHSLPEIGDAFGGRDHTTVLHACRKIEQLREESHDIKEDFSNLIRTLSS
melting point [4, 9]: 55 °C

B4: DnaA(WT): wild-type E. coli chromosomal replication initiator protein DnaA, purified 10× histidine-tagged (protein)
chain: MSLSLWQQCLARLQDELPATEFSMWIRPLQAELSDNTLALYAPNRFVLDWVRDKYLNNINGLLTSFCGADAPQLRFEVGTKPVTQTPQAAVTSNVAAPAQVAQTQPQRAAPSTRSGWDNVPAPAEPTYRSNVNVKHTFDNFVEGKSNQLARAAARQVADNPGGAYNPLFLYGGTGLGKTHLLHAVGNGIMARKPNAKVVYMHSERFVQDMVKALQNNAIEEFKRYYRSVDALLIDDIQFFANKERSQEEFFHTFNALLEGNQQIILTSDRYPKEINGVEDRLKSRFGWGLTVAIEPPELETRVAILMKKADENDIRLPGEVAFFIAKRLRSNVRELEGALNRVIANANFTGRAITIDFVREALRDLLALQEKLVTIDNIQKTVAEYYKIKVADLLSKRRSRSVARPRQMAMALAKELTNHSLPEIGDAFGGRDHTTVLHACRKIEQLREESHDIKEDFSNLIRTLSS
modifications: left off: His10, N-terminal, state not stated
retention of bound ATP ([1]; 4°, 30° and 42°C, up to 60 min): retained ATP at different temperatures comparably
melting point (peak) ([6]; 100 μM DOPG SUVs (Fig. 7E)): 44 °C
DnaA in OTG-solubilized membrane fraction (immunoblotting) [3]: retained in the OTG-solubilized membrane fractions
ATP-DnaA complex remaining intact [7]: > 90%
melting point [4, 10]: approximately 57 °C
melting point [4, 9]: 57 °C

B5: DnaA(A184V): control DnaA mutant defective in ATP binding, changed residue within nucleotide-binding pocket of domain III (protein, UniProt P03004 1-467, looked up, variant A184V)
Chromosomal replication …: MSLSLWQQCLARLQDELPATEFSMWIRPLQAELSDNTLALYAPNRFVLDWVRDKYLNNINGLLTSFCGADAPQLRFEVGTKPVTQTPQAAVTSNVAAPAQVAQTQPQRAAPSTRSGWDNVPAPAEPTYRSNVNVKHTFDNFVEGKSNQLARAAARQVADNPGGAYNPLFLYGGTGLGKTHLLHVVGNGIMARKPNAKVVYMHSERFVQDMVKALQNNAIEEFKRYYRSVDALLIDDIQFFANKERSQEEFFHTFNALLEGNQQIILTSDRYPKEINGVEDRLKSRFGWGLTVAIEPPELETRVAILMKKADENDIRLPGEVAFFIAKRLRSNVRELEGALNRVIANANFTGRAITIDFVREALRDLLALQEKLVTIDNIQKTVAEYYKIKVADLLSKRRSRSVARPRQMAMALAKELTNHSLPEIGDAFGGRDHTTVLHACRKIEQLREESHDIKEDFSNLIRTLSS
retention of bound ATP [1, 8]: maintained its ATP form
overreplication / DNA content per cell upon induction of DnaA (E. coli CM742 (dnaA46ts)): more extensive
growth on LB-agar plates [2]: showed growth at 30 °C
melting point [4, 9]: 49 °C
reduction in the number of transformants (E. coli EH3827): at least 50 fold

B6: DnaA(D118A) (protein, UniProt P03004 1-467, looked up, variant D118A)
Chromosomal replication …: MSLSLWQQCLARLQDELPATEFSMWIRPLQAELSDNTLALYAPNRFVLDWVRDKYLNNINGLLTSFCGADAPQLRFEVGTKPVTQTPQAAVTSNVAAPAQVAQTQPQRAAPSTRSGWANVPAPAEPTYRSNVNVKHTFDNFVEGKSNQLARAAARQVADNPGGAYNPLFLYGGTGLGKTHLLHAVGNGIMARKPNAKVVYMHSERFVQDMVKALQNNAIEEFKRYYRSVDALLIDDIQFFANKERSQEEFFHTFNALLEGNQQIILTSDRYPKEINGVEDRLKSRFGWGLTVAIEPPELETRVAILMKKADENDIRLPGEVAFFIAKRLRSNVRELEGALNRVIANANFTGRAITIDFVREALRDLLALQEKLVTIDNIQKTVAEYYKIKVADLLSKRRSRSVARPRQMAMALAKELTNHSLPEIGDAFGGRDHTTVLHACRKIEQLREESHDIKEDFSNLIRTLSS
retention of bound ATP ([1]; 4°, 30° and 42°C, up to 60 min): retained ATP at different temperatures comparably
melting point [4, 9]: no shift

B7: Apo-DnaA: DnaA protein without bound nucleotide, ground or inactive state (protein, UniProt P03004 1-467, looked up)
Chromosomal replication …: MSLSLWQQCLARLQDELPATEFSMWIRPLQAELSDNTLALYAPNRFVLDWVRDKYLNNINGLLTSFCGADAPQLRFEVGTKPVTQTPQAAVTSNVAAPAQVAQTQPQRAAPSTRSGWDNVPAPAEPTYRSNVNVKHTFDNFVEGKSNQLARAAARQVADNPGGAYNPLFLYGGTGLGKTHLLHAVGNGIMARKPNAKVVYMHSERFVQDMVKALQNNAIEEFKRYYRSVDALLIDDIQFFANKERSQEEFFHTFNALLEGNQQIILTSDRYPKEINGVEDRLKSRFGWGLTVAIEPPELETRVAILMKKADENDIRLPGEVAFFIAKRLRSNVRELEGALNRVIANANFTGRAITIDFVREALRDLLALQEKLVTIDNIQKTVAEYYKIKVADLLSKRRSRSVARPRQMAMALAKELTNHSLPEIGDAFGGRDHTTVLHACRKIEQLREESHDIKEDFSNLIRTLSS
modifications: nucleotide-free
melting point ([4]; Apo form, no ATP): 44 °C
